In the library only some 4.1% were active in any assay of this set; here they are far more common.
KCNK3 inh: human KCNK3 channel inhibition, primary screen; 0.84% of 340,000 active; B-score at 10 µM; CHO-KCNK3 thallium flux, FluxOR fluorescence; active compounds read low;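 active = B-score under library mean minus 4 SD, starting fluorescence ratio at most library mean plus 5 SD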;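 note: more negative B-score means stronger inhibition of thallium flux through KCNK3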
Cl transport mod: modulators of human KCC2 chloride dependent transport; Q9H2X9; KCC2 cells, thallium flux FluoZin-2 fluorescence; B-score of Tl+ flux slope (higher = more flux/activation; lower = inhibition) at 10 µM; 2.2% of 190,000 active;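 active = thallium flux slope and its plate-corrected score both differing from the plate sample mean at a set confidence after two filtering rounds, in either direction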;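 note: slope of fluorescence scaled to starting intensity during 10 to 20 s after thallium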
Target sequence (Q9H2X9 whole entry, looked up): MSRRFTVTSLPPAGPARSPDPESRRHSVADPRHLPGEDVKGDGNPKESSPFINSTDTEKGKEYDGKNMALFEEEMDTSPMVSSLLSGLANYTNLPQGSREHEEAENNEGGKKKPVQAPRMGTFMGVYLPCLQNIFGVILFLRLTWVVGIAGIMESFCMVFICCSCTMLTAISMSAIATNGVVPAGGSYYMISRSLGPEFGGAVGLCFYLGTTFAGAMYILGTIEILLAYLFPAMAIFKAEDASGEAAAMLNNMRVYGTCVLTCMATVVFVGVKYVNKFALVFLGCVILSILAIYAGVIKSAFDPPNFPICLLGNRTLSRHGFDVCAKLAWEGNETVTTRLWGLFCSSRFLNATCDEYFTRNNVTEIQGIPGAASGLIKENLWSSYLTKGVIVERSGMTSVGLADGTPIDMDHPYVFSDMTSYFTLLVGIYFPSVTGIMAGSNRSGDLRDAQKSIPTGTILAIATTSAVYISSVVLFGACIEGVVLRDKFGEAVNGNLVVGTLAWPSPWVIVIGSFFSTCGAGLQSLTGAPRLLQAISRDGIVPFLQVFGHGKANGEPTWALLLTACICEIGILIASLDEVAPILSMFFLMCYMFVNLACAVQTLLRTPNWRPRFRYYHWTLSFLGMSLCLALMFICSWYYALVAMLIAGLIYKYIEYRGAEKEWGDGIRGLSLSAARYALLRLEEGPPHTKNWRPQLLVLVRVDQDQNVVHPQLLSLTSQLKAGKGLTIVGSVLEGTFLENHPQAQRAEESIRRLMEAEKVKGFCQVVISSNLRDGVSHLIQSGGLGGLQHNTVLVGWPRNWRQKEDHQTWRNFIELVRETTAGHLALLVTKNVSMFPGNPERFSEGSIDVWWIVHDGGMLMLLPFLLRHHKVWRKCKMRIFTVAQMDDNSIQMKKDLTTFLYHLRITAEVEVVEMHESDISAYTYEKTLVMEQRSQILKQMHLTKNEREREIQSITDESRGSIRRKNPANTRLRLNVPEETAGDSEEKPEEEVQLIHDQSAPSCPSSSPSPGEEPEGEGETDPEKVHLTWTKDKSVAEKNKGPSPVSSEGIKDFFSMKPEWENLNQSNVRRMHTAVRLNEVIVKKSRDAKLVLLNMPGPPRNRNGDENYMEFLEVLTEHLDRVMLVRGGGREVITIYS
hERG rescue: hERG (human) protection from proarrhythmic block; CHO-hERG, FluxOR thallium flux, dofetilide IC70 present; activation (rescue from dofetilide block), less the hit threshold, % at 10 µM; 0.51% of 310,000 active;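 active = activation above the mean of controls blocked by dofetilide plus 5 SD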;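 note: thallium influx through hERG after potassium depolarization seen as dye fluorescence rise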
KCNK9 block: blocks the human KCNK9 two-pore domain potassium channel | Q9NPC2 | HEK293 KCNK9, FluxOR thallium flux fluorescence; active compounds read low | B-score at 10 µM | 1.2% of 310,000 active;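 active = ratio B-score over 3 SD below the library mean, with starting fluorescence within 5 SD of its mean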;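 note: negative B-score means less thallium flux so channel inhibition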
KCNQ1 pot: potentiates or activates the human KCNQ1 potassium channel; CHO-K1 KCNQ1, thallium flux FluxOR fluorescence; active compounds read high; P51787; 0.35% of 310,000 active; AID 2648; B-score at 10 µM;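 active = fluorescence ratio B-score, a plate-corrected score, at least three library SD, with initial intensity B-score within 5 SD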
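Material: CHO-K1 cells stably expressing KCNQ1. Medium: assay buffer for compound exposure, DMSO matched across wells. Reagent: K+/Tl+ depolarizing stimulus. Compound dosing: single-concentration screen. Times: 37 °C overnight plating, 90-min dark dye load, 20-min compound pretreatment. Technique: FluxOR Tl+ flux fluorescence.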
KCNQ1 block: inhibitors of human KCNQ1 potassium channel; P51787; CHO-K1 KCNQ1, FluxOR thallium flux fluorescence; active compounds read high; B-score at 10 µM; 1.3% of 310,000 active; AID 2642;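 active = compounds whose thallium flux B-score, printed positive for inhibition, exceeds three library SD while starting fluorescence stays within three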;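 note: channel opened by potassium depolarization with thallium stimulus after 20 min compound exposure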
KCC2 sec1: KCC2 (human) modulation, secondary assay; shares compounds with Cl transport mod; HEK293-KCC2, thallium flux, FluoZin2 fluorescence; active compounds read high; normalised thallium flux (F/F0 slope) at 10 µM; 15% of 3,700 active;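 active = thallium flux slope above the same plate's solvent-only control mean plus 3 SD; inconclusive = the two replicate wells disagree; inactive = no significant difference from solvent-only control wells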
KCC2 bumet counter: thallium flux persisting under bumetanide in KCC2 cells, counter-screen secondary assay | shares compounds with Cl transport mod | HEK293-KCC2 + bumetanide/ouabain, thallium flux FluoZin2; active compounds read high | normalized thallium flux at 10 µM | 49% of 3,700 active;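 active = thallium entry rate above the same plate's blocked-transporter control wells by more than 3 SD; inconclusive = the two repeat wells disagree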;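 note: raw slope of fluorescence over initial fluorescence between 10 and 20 s after thallium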
KCC2 secondary2: confirmation of human KCC2 transport modulators. shares compounds with Cl transport mod. HEK293-KCC2, thallium flux FluoZin2 fluorescence; actives lie on both sides; F/F0 rise rate, 10–20 s post-thallium. normalized thallium flux at 10 µM. 23% of 3,700 active. AID 1715;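 active = thallium flux slope more than 3 SD above or below the plate's solvent-only control mean, mostly below; inconclusive = the two repeat wells disagreed; inactive = no significant shift from solvent-only controls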;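 note: raw slope with 0.1% DMSO as baseline and bumetanide as block control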
HEK counter1: parental HEK flux effect, counter-screen; shares compounds with Cl transport mod; HEK293 parental cells, thallium flux FluoZin2, ouabain; baseline-ratio fluorescence slope, 10–20 s after thallium; thallium flux rate (normalised fluorescence) at 10 µM; 46% of 3,700 active;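 active = thallium flux rate significantly above the same plate's solvent-only control wells, beyond their mean plus 3 SD; inconclusive = the two replicate wells gave conflicting results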
KCC2 retest ouab: confirmation of human KCC2 modulators with ouabain; shares compounds with Cl transport mod; HEK293-KCC2, thallium flux FluoZin2 fluorescence; bidirectional: low = inhibitor, high = activator; raw Tl+ flux slope (below DMSO = inhibition, above = activation) at 10 µM; 48% of 3,700 active; AID 1717;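 active = thallium flux slope beyond 3 SD from same-plate DMSO control mean in most replicates, usually higher, sometimes lower; inconclusive = repeat tests gave conflicting results; inactive = no significant difference from controls in most replicates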;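 note: slope of initial-normalized fluorescence between seconds 10 and 20 after thallium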
HEK293 Tl flux2: parental HEK flux effect, counter-screen 2; HEK293 parental, thallium flux FluoZin-2 fluorescence slope; shares compounds with Cl transport mod; AID 1718; thallium flux slope at 10 µM; 33% of 3,700 active;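 active = thallium flux slope above the same plate's solvent-control mean plus 3 SD in both duplicate wells; inconclusive = duplicate wells that disagreed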;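 note: run without ouabain in cells lacking the KCC2 cotransporter; slope of fluorescence scaled to its starting value between 10 and 20 s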
* = called active by the depositor; i = inactive; ? = inconclusive; . = not tested or not shown.

SMILES	KCNK3 inh	Cl transport mod	hERG rescue	KCNK9 block	KCNQ1 pot	KCNQ1 block	KCC2 sec1	KCC2 bumet counter	KCC2 secondary2	HEK counter1	KCC2 retest ouab	HEK293 Tl flux2
CCN(CC)S(=O)(=O)c1ccc(Cl)c(OC)c1	i	.	-13	i	i	i	0.008	0.0051	0.029	0.0065	0.02	0.0087
C#CCOc1ccc(CNC[C@H]2O[C@@H](n3cnc4c(N)ncnc43)[C@H](O)[C@@H]2O)cc1	i	.	.	.	.	.	.	.	.	.	.	.
CCOc1ccc2nc(SC3CC(=O)N(c4ccc(OC)cc4OC)C3=O)sc2c1 (stereo not given)	i	5.8*	-6	i	i	i	0.007	0.013*	0.035	0.014*	?	0.017*
O=C(CSc1nnc(-c2ccco2)n1Cc1ccccc1)c1ccc(F)cc1	i	-6.1*	-14	i	i	i	0.0059	?	0.021*	0.0055*	0.012*	?
O=C(CCCn1ncn2c(cc3occc32)c1=O)N1CCc2ccccc2C1	i	-2.8*	-12	i	i	i	0.0053	0.0049	0.024*	0.0074	?	0.011
O=C(Nc1cc([N+](=O)[O-])c2[nH]c(=O)c3ccccc3c2c1)C(F)(F)F	i	.	.	.	.	.	.	.	.	.	.	.
Cc1ccc(Cl)c(OCC(=O)NCC(c2cccs2)N2CCOCC2)c1 (stereo not given)	i	.	-14	i	i	i	.	.	.	.	.	.
O=C(NNc1nc2c(F)cccc2s1)C1COc2ccccc2O1 (stereo not given)	i	10*	-5	i	i	i	0.0078	0.037*	0.047*	0.035*	0.038*	0.03*
CCOc1ccccc1NC(=S)Nn1cnnc1	i	.	-15	i	i	i	.	.	.	.	.	.
N#CC1=C(N)NC(SCc2ccc(F)cc2)=C(C#N)C12CCCCC2	i	-3.1	-26	i	i	i	0.0065	0.0043	0.024*	?	?	0.011
Cc1[nH]c2ccccc2c1Cc1n[nH]c(=S)n1C	i	-6.4*	-5	i	i	i	0.0098	0.0059	0.024*	0.0075	0.011*	0.012
C=CCn1c(SCCCc2ccccc2)nc2c1c(=O)[nH]c(=O)n2C	i	-3.7*	-7	i	i	i	0.0073	0.0044	0.033	?	0.019	0.01
COc1ccccc1NC(=S)N(CCCN1CCOCC1)Cc1cn(C)c2ccccc12	i	-1.5	-15	i	i	i	.	.	.	.	.	.
O=C(Nc1ccc(S(=O)(=O)Nc2ncccn2)cc1)C12CC3CC(CC(Cl)(C3)C1)C2	i	.	.	.	.	.	.	.	.	.	.	.
Cc1c(NC(=O)CSc2nnc(C(C)N(C)C)n2-c2ccccc2)c(=O)n(-c2ccccc2)n1C (stereo not given)	i	.	.	.	.	.	.	.	.	.	.	.
COc1ccc(S(=O)(=O)NCCSCc2ccco2)cc1Cl	i	6.4*	-7	i	i	i	0.006	0.0045	0.03	0.0071	0.017	0.011
C/C(=N\NC(=O)c1cccc(Cl)c1)C1C(=O)c2ccccc2C1=O	i	-3.7*	-17	i	i	i	0.0069	0.0095*	0.027	0.0074	?	0.0089
O=c1c2cccnc2[nH]c(=S)n1CCC1=CCCCC1	i	68*	31*	i	27*	i	0.041*	0.16*	0.051*	0.074*	0.085*	0.047*
O=C1NCC(COCc2ccco2)O1 (stereo not given)	i	-4.8*	1	i	i	i	0.017	0.0049	0.027	?	0.017	0.012
COc1cccc(NC(=S)N/N=C2\CC3CCC2(C)C3(C)C)c1 (stereo not given)	i	11*	-8	i	i	i	0.0079	0.027*	?	0.024*	0.031*	0.03*
Fc1ccc(NC(=S)Nc2ccc(F)c(Cl)c2)cc1Cl	-9.2*	-4.3*	-34	-6.7*	i	13*	0.006	0.0035	?	0.0059*	0.013*	?
NC(=O)c1ccc2c(=O)c(O)c(-c3cc(Cl)c(N)c(Cl)c3)[nH]c2c1	i	.	-4	i	i	i	.	.	.	.	.	.
S=c1[nH]nc(Cc2c[nH]c3ccccc23)o1	i	-5.5*	-4	i	i	i	0.0083	0.0057	0.023*	0.0068	0.011*	0.0094
Cc1ccc(S(=O)(=O)N2CCCC2)cc1C(=O)N1CCC(C)CC1	i	.	-4	i	i	i	.	.	.	.	.	.
O=C(Nc1nc(=O)n(C(=O)c2cccc(C(F)(F)F)c2)s1)c1ccccc1	i	-4.3*	-10	i	i	i	0.0057	0.0044	0.024*	0.0069	0.016*	0.0093
CN(Cc1ccccc1)c1nc(N)nc(Cl)c1C=O	i	-5*	-10	i	i	i	0.0072	0.0065	0.032	0.0039	0.012*	0.012
CS/C(=C/[N+](=O)[O-])Nc1cccc2c1C(C)CC2(C)C (stereo not given)	i	-5.1*	-9	i	i	i	0.0083	?	0.032	0.0068	0.014*	0.011
CCOc1ccccc1N1CCN(C(=O)c2cc(C)oc2C)CC1	i	-1.6	-19	i	i	i	.	.	.	.	.	.
O=C1NC(=S)S/C1=C\c1cc(Cl)cc(Cl)c1O	i	.	.	.	.	.	.	.	.	.	.	.
Cc1ccccc1OCC(=O)NNC(=O)CCN1C(=O)c2ccccc2C1=O	i	-3.9*	-6	i	i	i	0.0068	0.0056	0.023*	0.0078	?	0.011
